Key:
[1] = 3D bioprinted HSE, ALI model, tdTomato signal; type: cell-based, human; conditions: human
Method in brief: (§1)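 Bioprinted dermal base (fibrinogen, gelatin, collagen I) on a transwell membrane, with 20,000 keratinocytes seeded on top and tdTomato-labelled fibroblasts. Four days after air-lift, GFP HSV-1 K26 (MOI 0.1, in cornification medium) and test compound were added basally, and tissues fixed at 48 hpi. Imaging: 4X z-stack maximum projection, edge mask and ≥14.8 µm object filter. GFP and tdTomato were normalised to infected DMSO and uninfected controls (tdTomato floor 0). Triplicate dose-response, curve-classed.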

[2] = tested on: HSV-1 strain K26 (GFP-expressing); assay: 3D bioprinted HSE, ALI model, basolateral HSV-1 infection, GFP signal; type: cell-based; conditions: for Emax: Human alphaherpesvirus 1, 48 h, read-out: ALI Max Inhibition (%); for ALI Curve Class: CRC class for HSV-1 inhibition
Method in brief: as §1

[3] = tested on: HSV-1 strain K26 (GFP-expressing); assay: 3D bioprinted HSE, submerged model, apical HSV-1 infection, GFP signal; type: cell-based; conditions: for Emax: Human alphaherpesvirus 1, 48 h, read-out: submerged Max Inhibition (%); for submerged Curve Class: CRC class for HSV-1 inhibition
Method in brief: (§2)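 Skin equivalent: printed fibrin/gelatin/collagen dermis with tdTomato-labelled fibroblasts and 20,000 keratinocytes on a transwell. One day after keratinocyte seeding, GFP HSV-1 K26 (MOI 0.1) was added apically and test compound to the basal medium, and tissues fixed at 48 hpi. GFP and tdTomato total fluorescence were read from 4X z-stack maximum projections within a ~4 mm circular mask. Values were normalised to DMSO-infected and uninfected wells. Triplicate dose-response, curve-classed.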

[4] = 3D bioprinted HSE, submerged model, tdTomato signal; type: cell-based, human; conditions: human
Method in brief: as §2

[5] = tested on: tdTomato fibroblasts; assay: 3D bioprinted HSE, ALI model, tdTomato signal; type: cell-based, human; conditions: read-out: ALI CC50; tdTomato fibroblasts, triplicate
Method in brief: as §1

[6] = tested on: tdTomato fibroblasts; assay: 3D bioprinted HSE, submerged model, tdTomato signal; type: cell-based, human; conditions: for CC50: read-out: submerged CC50, tdTomato fibroblasts, triplicate
Method in brief: as §2

[7] = tested on: primary keratinocytes; assay: 2D cytotoxicity in uninfected primary keratinocytes; type: cell-based, human; conditions: absence of viral infection
[8] = tested on: HSV-1 strain K26 (GFP-expressing); type: cell-based; conditions: 2D monoculture
[9] = tested on: HSV-1 strain K26 (GFP-expressing); type: cell-based; conditions: 2D monoculture; for selectivity ratio: read-out: selectivity index in fibroblasts
[10] = Human alphaherpesvirus 1, read-out: ALI IC50 (μM)
[11] = Human alphaherpesvirus 1, read-out: submerged IC50 (μM)
[12] = read-out: submerged IC50, triplicate, 48HPI

Compound	CC50 at 48 h [1]	Emax [2]	IC50 [2, 10]	Emax [3]	IC50 [3, 11]	CC50 at 48 h [4]	also measured
O=C(Nc1ccc([N+](=O)[O-])cc1Cl)c1cc(Cl)ccc1O [Niclosamide]	> 10000 nM	98.7%	0.11 µM	97.1%	0.39 µM	> 10000 nM	–
C=CC(=O)N1CC/C(=C\c2ccc(F)c([N+](=O)[O-])c2)C(=O)/C(=C/c2ccc(F)c([N+](=O)[O-])c2)C1 [VLX1570]	–	–	0.16 µM	–	–	–	CC50 [5]: > 10000 nM; ALI Curve Class ([2]; triplicate): −1.1; ALI Max Inhibition (%) ([2]; triplicate, 48HPI): 101.22%; submerged Curve Class ([3]; triplicate): −2.5; IC50 [3, 12]: 6.67 µM; submerged Max Inhibition (%) ([3]; triplicate, 48HPI): 55.49%; CC50 [6]: 8410 nM
CC1(C)CC(=O)c2c(C(F)(F)F)nn(-c3ccc(C(N)=O)c(N[C@H]4CC[C@H](O)CC4)c3)c2C1 [SNX-2112]	> 10000 nM	107%	< 0.04 µM	102%	0.05 µM	1140 nM	toxicity in keratinocytes [7]: showed toxicity in keratinocytes
COc1ccc(-c2nc(N3CCOCC3)c3sc(CN(C)c4ncc(C(=O)NO)cn4)cc3n2)cn1 [Fimepinostat]	> 10000 nM	88.6%	< 0.04 µM	87.4%	1.48 µM	> 10000 nM	inhibition of viral GFP expression in keratinocytes [8]: at least 50%
CC(=O)O[C@H]1C[C@H](O[C@H]2[C@@H](O)C[C@H](O[C@H]3[C@@H](O)C[C@H](O[C@H]4CC[C@@]5(C)[C@H](CC[C@@H]6[C@@H]5C[C@@H](O)[C@]5(C)[C@@H](C7=CC(=O)OC7)CC[C@]65O)C4)O[C@@H]3C)O[C@@H]2C)O[C@H](C)[C@H]1O[C@@H]1O[C@H](CO)[C@@H](O)[C@H](O)[C@H]1O [Lanatoside C]	> 10000 nM	99.5%	0.08 µM	107%	0.09 µM	2490 nM	selectivity ratio [9]: > 750; toxicity in keratinocytes [7]: showed toxicity in keratinocytes
Cc1cccc(C)c1N(CC(=O)Nc1ccc(-c2ncon2)cc1)C(=O)C1CCS(=O)(=O)CC1 [Amenamevir]	> 10000 nM	112%	0.16 µM	85.3%	0.27 µM	> 10000 nM	selectivity index in keratinocytes [8]: > 250; selectivity index in fibroblasts [9]: > 400
Nc1ccn([C@@H]2O[C@H](CO)[C@@H](O)C2(F)F)c(=O)n1 [Gemcitabine]	> 10000 nM	102%	0.16 µM	99.8%	0.19 µM	> 10000 nM	selectivity ratio [9]: > 750; toxicity in keratinocytes [7]: showed toxicity in keratinocytes
Cc1nc(N(C)C(=O)Cc2ccc(-c3ccccn3)cc2)sc1S(N)(=O)=O [Pritelivir]	> 10000 nM	102%	0.21 µM	94.6%	0.5 µM	> 10000 nM	selectivity index in keratinocytes [8]: > 250; selectivity index in fibroblasts [9]: > 400
Fluoroemetine	–	–	–	–	–	–	CC50 [5]: > 10000 nM; CC50 [6]: > 10000 nM
Nc1nc2c(ncn2COCCO)c(=O)[nH]1 [Acyclovir]	–	–	–	–	–	–	IC50 ([2]; Human alphaherpesvirus 1): < 0.04 µM; IC50 ([3]; submerged tissues, assay validation, fig. S5): 0.36 µM; cytotoxic effects on the fibroblasts ([6]; submerged and ALI models, tdTomato signal): minimal cytotoxic effects
O=C(/C=C\n1cnc(-c2cc(C(F)(F)F)cc(C(F)(F)F)c2)n1)NNc1ccccn1 [Verdinexor]	> 10000 nM	108%	0.17 µM	68.6%	0.48 µM	> 10000 nM	inhibition of viral GFP expression in keratinocytes [8]: at least 50%
CC(C)c1cnn2c(NCc3ccccc3-n3cccn3)nc(OC3CCCNC3)nc12 (centres unmarked) [LDC4297]	–	–	–	–	–	–	CC50 [5]: > 10000 nM; ALI Curve Class ([2]; triplicate): −1.1; IC50 ([2]; read-out: ALI IC50, triplicate, 48HPI): 0.11 µM; ALI Max Inhibition (%) ([2]; triplicate, 48HPI): 99.87%; submerged Curve Class ([3]; triplicate): −2.1; IC50 [3, 12]: 0.68 µM; submerged Max Inhibition (%) ([3]; triplicate, 48HPI): 94.82%; CC50 [6]: > 10000 nM
